According to ChEMBL document CHEMBL1821556, “Structure-activity relationships of antitubercular nitroimidazoles. 3. Exploration of the linker and lipophilic tail of ((s)-2-nitro-6,7-dihydro-5H-imidazo[2,1-b][1,3]oxazin-6-yl)-(4-trifluoromethoxybenzyl)amine (6-amino PA-824)” (J Med Chem, 2011):

What was measured:
[1] = substrate: O=[N+]([O-])c1cn2c(n1)OC[C@@H](NCc1ccc(OC(F)(F)F)cc1OC1CC1)C2; experiment: (§1) Ratio of Kcat to Km for Mycobacterium tuberculosis deazaflavin-dependent nitroreductase
Outline: (§2)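 Each compound was tested as a substrate of Mtb deazaflavin-dependent nitroreductase (Ddn). kcat/KM was derived from the kinetics of reduced F420 reoxidation. Assays were repeated in two independent laboratories until concordant, and values are averages of multiple measurements.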

[2] = substrate: O=[N+]([O-])c1cn2c(n1)OC[C@@H](NCc1ccc(OC(F)(F)F)cc1OCC1CC1)C2; experiment: as §1; outline: as §2
[3] = substrate: CC(N[C@@H]1COc2nc([N+](=O)[O-])cn2C1)c1ccc(OC(F)(F)F)cc1; experiment: as §1; outline: as §2
[4] = substrate: CN(Cc1ccc(OC(F)(F)F)cc1)[C@@H]1COc2nc([N+](=O)[O-])cn2C1; experiment: as §1; outline: as §2
[5] = substrate: O=C(c1ccccc1)N(Cc1ccc(OC(F)(F)F)cc1)[C@@H]1COc2nc([N+](=O)[O-])cn2C1; experiment: as §1; outline: as §2
[6] = substrate: NC(=O)C(N[C@@H]1COc2nc([N+](=O)[O-])cn2C1)c1ccc(OC(F)(F)F)cc1; experiment: as §1; outline: as §2
[7] = substrate: O=CN(Cc1ccc(OC(F)(F)F)cc1)[C@@H]1COc2nc([N+](=O)[O-])cn2C1; experiment: as §1; outline: as §2
[8] = substrate: O=[N+]([O-])c1cn2c(n1)OC[C@@H](NC(c1ccc(OC(F)(F)F)cc1)c1ncc[nH]1)C2; experiment: as §1; outline: as §2
[9] = substrate: O=[N+]([O-])c1cn2c(n1)OC[C@@H](NCc1ccc(OC(F)(F)F)c(Oc3ccccc3)c1)C2; experiment: as §1; outline: as §2
[10] = substrate: CC(=O)N(Cc1ccc(OC(F)(F)F)cc1)[C@@H]1COc2nc([N+](=O)[O-])cn2C1; experiment: as §1; outline: as §2
[11] = substrate: CCCCC(N[C@@H]1COc2nc([N+](=O)[O-])cn2C1)c1ccc(OC(F)(F)F)cc1; experiment: as §1; outline: as §2
[12] = substrate: O=[N+]([O-])c1cn2c(n1)OC[C@@H](NCc1ccc(OC(F)(F)F)cc1F)C2; experiment: as §1; outline: as §2
[13] = substrate: O=[N+]([O-])c1cn2c(n1)OC[C@@H](NCc1ccc(OC(F)(F)F)cc1)C2; experiment: as §1; outline: as §2
[14] = substrate: O=C(c1ccc(Cl)cc1)N(Cc1ccc(OC(F)(F)F)cc1)[C@@H]1COc2nc([N+](=O)[O-])cn2C1; experiment: as §1; outline: as §2
[15] = substrate: O=[N+]([O-])c1cn2c(n1)OC[C@@H](NC(c1ccc(OC(F)(F)F)cc1)c1ncco1)C2; experiment: as §1; outline: as §2
[16] = substrate: O=[N+]([O-])c1cn2c(n1)OC[C@@H](NCc1ccc(OC(F)(F)F)c(N3CCOCC3)c1)C2; experiment: as §1; outline: as §2
[17] = substrate: O=[N+]([O-])c1cn2c(n1)OC[C@@H](NCc1ccc(OC(F)(F)F)c(O)c1)C2; experiment: as §1; outline: as §2
[18] = substrate: O=[N+]([O-])c1cn2c(n1)OC[C@@H](NCc1ccc(OC(F)(F)F)c(Cl)c1)C2; experiment: as §1; outline: as §2
[19] = substrate: O=C(c1cccc(Cl)c1)N(Cc1ccc(OC(F)(F)F)cc1)[C@@H]1COc2nc([N+](=O)[O-])cn2C1; experiment: as §1; outline: as §2
[20] = substrate: COc1cc(CN[C@@H]2COc3nc([N+](=O)[O-])cn3C2)ccc1OC(F)(F)F; experiment: as §1; outline: as §2
[21] = substrate: CN1CCN(c2cc(CN[C@@H]3COc4nc([N+](=O)[O-])cn4C3)ccc2OC(F)(F)F)CC1; experiment: as §1; outline: as §2
[22] = substrate: COC(=O)c1cc(CN[C@@H]2COc3nc([N+](=O)[O-])cn3C2)ccc1OC(F)(F)F; experiment: as §1; outline: as §2
[23] = substrate: CC(C)N(Cc1ccc(OC(F)(F)F)cc1)[C@@H]1COc2nc([N+](=O)[O-])cn2C1; experiment: as §1; outline: as §2
[24] = substrate: O=[N+]([O-])c1cn2c(n1)OC[C@@H](NCc1ccc(OC(F)(F)F)cc1Br)C2; experiment: as §1; outline: as §2
[25] = substrate: COc1cc(CO[C@@H]2COc3nc([N+](=O)[O-])cn3C2)ccc1OC(F)(F)F; experiment: as §1; outline: as §2
[26] = substrate: O=[N+]([O-])c1cn2c(n1)OC[C@@H](OCc1ccc(OC(F)(F)F)c(F)c1)C2; experiment: as §1; outline: as §2
[27] = substrate: CN1CCN(c2cc(OC(F)(F)F)ccc2CN[C@@H]2COc3nc([N+](=O)[O-])cn3C2)CC1; experiment: as §1; outline: as §2
[28] = substrate: CCCC(N[C@@H]1COc2nc([N+](=O)[O-])cn2C1)c1ccc(OC(F)(F)F)cc1; experiment: as §1; outline: as §2
[29] = substrate: O=[N+]([O-])c1cn2c(n1)OC[C@@H](NCc1ccc(OC(F)(F)F)c(F)c1)C2; experiment: as §1; outline: as §2
[30] = substrate: O=[N+]([O-])c1cn2c(n1)OC[C@@H](NCc1ccc(OC(F)(F)F)cc1Cl)C2; experiment: as §1; outline: as §2
[31] = substrate: O=[N+]([O-])c1cn2c(n1)OC[C@@H](NCc1ccc(OC(F)(F)F)cc1Oc1ccccc1)C2; experiment: as §1; outline: as §2
[32] = substrate: O=[N+]([O-])c1cn2c(n1)OC[C@@H](NCc1ccc(OC(F)(F)F)cc1N1CCOCC1)C2; experiment: as §1; outline: as §2
[33] = substrate: O=[N+]([O-])c1cn2c(n1)OC[C@@H](OCc1ccc(OC(F)(F)F)c(O)c1)C2; experiment: as §1; outline: as §2
[34] = substrate: O=[N+]([O-])c1cn2c(n1)OC[C@@H](OCc1ccc(OC(F)(F)F)cc1)C2; experiment: as §1; outline: as §2
[35] = substrate: O=C(c1ccccc1Cl)N(Cc1ccc(OC(F)(F)F)cc1)[C@@H]1COc2nc([N+](=O)[O-])cn2C1; experiment: as §1; outline: as §2
[36] = substrate: CCNC(=O)N(Cc1ccc(OC(F)(F)F)cc1)[C@@H]1COc2nc([N+](=O)[O-])cn2C1; experiment: as §1; outline: as §2
[37] = substrate: COc1cc(OC(F)(F)F)ccc1CN[C@@H]1COc2nc([N+](=O)[O-])cn2C1; experiment: as §1; outline: as §2
[38] = substrate: O=[N+]([O-])c1cn2c(n1)OC[C@@H](NC(CCO)c1ccc(OC(F)(F)F)cc1)C2; experiment: as §1; outline: as §2
[39] = substrate: O=[N+]([O-])c1cn2c(n1)OC[C@@H](NC(CO)c1ccc(OC(F)(F)F)cc1)C2; experiment: as §1; outline: as §2
[40] = substrate: CCC(N[C@@H]1COc2nc([N+](=O)[O-])cn2C1)c1ccc(OC(F)(F)F)cc1; experiment: as §1; outline: as §2
[41] = substrate: O=[N+]([O-])c1cn2c(n1)OC[C@@H](NCc1ccc(OC(F)(F)F)cc1O)C2; experiment: as §1; outline: as §2
[42] = substrate: O=[N+]([O-])c1cn2c(n1)OC[C@@H](NCc1ccc(OC(F)(F)F)cc1N1CCCCC1)C2; experiment: as §1; outline: as §2
[43] = substrate: O=[N+]([O-])c1cn2c(n1)OC[C@@H](NCc1ccc(OC(F)(F)F)cc1OCc1ccccc1)C2; experiment: as §1; outline: as §2
[44] = substrate: CCCN(Cc1ccc(OC(F)(F)F)cc1)[C@@H]1COc2nc([N+](=O)[O-])cn2C1; experiment: as §1; outline: as §2

B1: Deazaflavin-dependent nitroreductase (Mycobacterium tuberculosis), P9WP15 (protein)
chain: MPKSPPRFLNSPLSDFFIKWMSRINTWMYRRNDGEGLGGTFQKIPVALLTTTGRKTGQPRVNPLYFLRDGGRVIVAASKGGAEKNPMWYLNLKANPKVQVQIKKEVLDLTARDATDEERAEYWPQLVTMYPSYQDYQSWTDRTIPIVVCEP
With B1 the kcat/Km [1] was 0.31, the kcat/Km [2] was 0.37 and the kcat/Km [3] was 0.09. It also gave a kcat/Km [4] of 0.25, a kcat/Km [5] of 0.16 and a kcat/Km [6] of 0.12. The kcat/Km [7] was 0.07, the kcat/Km [8] was 0.17 and the kcat/Km [9] was 0.13. It also gave a kcat/Km [10] of 0.02, a kcat/Km [11] of 0.4 and a kcat/Km [12] of 0.2. For the same protein, the kcat/Km [13] was 0.17, the kcat/Km [14] was 0.37 and the kcat/Km [15] was 0.2. For the same protein, the kcat/Km [16] was 0.1, the kcat/Km [17] was 0.13 and the kcat/Km [18] was 0.31. The kcat/Km [19] was 0.25, the kcat/Km [20] was 0.19 and the kcat/Km [21] was 0.16. The kcat/Km [22] was 0.17, the kcat/Km [23] was 0.04 and the kcat/Km [24] was 0.25. The kcat/Km [25] was 0.24, the kcat/Km [26] was 0.33 and the kcat/Km [27] was 0.17. For the same protein, the kcat/Km [28] was 0.31, the kcat/Km [29] was 0.21 and the kcat/Km [30] was 0.27. For the same protein, the kcat/Km [31] was 0.42, the kcat/Km [32] was 0.19 and the kcat/Km [33] was 0.14. The kcat/Km [34] was 0.15, the kcat/Km [35] was 0.13 and the kcat/Km [36] was 0. For the same protein, the kcat/Km [37] was 0.15, the kcat/Km [38] was 0.21 and the kcat/Km [39] was 0.15. It also gave a kcat/Km [40] of 0.14, a kcat/Km [41] of 0.18 and a kcat/Km [42] of 0.42. The kcat/Km [43] was 0.31 and the kcat/Km [44] was 0.32.
